Data taken from ChEMBL document CHEMBL1914423, “New imidazo[2,1-b]thiazole derivatives: synthesis, in vitro anticancer evaluation, and in silico studies” (Eur J Med Chem, 2011).

Key:
Assay type in all cases: functional
HT-29 = test: Anticancer activity against human HT-29 cells assessed as cell growth at 10^-5 M after 48 hrs by SRB assay; conditions: HT-29, 48 h, read-out: Activity
How it was run: (§1)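 NCI-60 single-dose screen at one concentration. Cells grown in RPMI 1640 with 5% FBS and 2 mM L-glutamine, plated at 5000–40,000 cells/well, and pre-incubated 24 h at 37 °C in 5% CO2 before DMSO-dissolved drug was added. Cells fixed with TCA, SRB-stained, absorbance read at 515 nm. Percent growth calculated against time-zero and untreated control plates.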

Malme-3M = test: Anticancer activity against human MALME-3M cells assessed as cell growth at 10^-5 M after 48 hrs by SRB assay; conditions: read-out: Activity; how it was run: as §1
KM12 = test: Anticancer activity against human KM12 cells assessed as cell growth at 10^-5 M after 48 hrs by SRB assay; conditions: KM12, 48 h, read-out: Activity; how it was run: as §1
BT-549 = test: Anticancer activity against human BT549 cells assessed as cell growth at 10^-5 M after 48 hrs by SRB assay; conditions: BT-549, 48 h, read-out: Activity; how it was run: as §1
SN12C = test: Anticancer activity against human SN12C cells assessed as cell growth at 10^-5 M after 48 hrs by SRB assay; conditions: read-out: Activity
SNB-75 = test: Anticancer activity against human SNB75 cells assessed as cell growth at 10^-5 M after 48 hrs by SRB assay; conditions: SNB-75, 48 h, read-out: Activity
How it was run: (§2)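 NCI-60 single-dose screen: cells in RPMI 1640 with 5% FBS and 2 mM L-glutamine, plated at 5000–40,000 cells/well by doubling time, and preincubated 24 h at 37 °C. Compound given at one concentration from DMSO stock. Cells TCA-fixed and SRB-stained, absorbance at 515 nm. Percent growth relative to time-zero and untreated controls; inhibition % = 100 − growth %.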

M14 = test: Anticancer activity against human M14 cells assessed as cell growth at 10^-5 M after 48 hrs by SRB assay; conditions: M14, 48 h, read-out: Activity; how it was run: as §1
SK-OV-3 = test: Anticancer activity against human SKOV3 cells assessed as cell growth at 10^-5 M after 48 hrs by SRB assay; conditions: SK-OV-3, 48 h, read-out: Activity
NCI-H322M = test: Anticancer activity against human NCI-H322M cells assessed as cell growth at 10^-5 M after 48 hrs by SRB assay; conditions: read-out: Activity
MCF7 = test: Anticancer activity against human MCF7 cells assessed as cell growth at 10^-5 M after 48 hrs by SRB assay; conditions: MCF7, 48 h, read-out: Activity; how it was run: as §1
UACC-62 = test: Anticancer activity against human UACC62 cells assessed as cell growth at 10^-5 M after 48 hrs by SRB assay; conditions: UACC-62, 48 h, read-out: Activity; how it was run: as §2
RXF 393 = test: Anticancer activity against human RXF393 cells assessed as cell growth at 10^-5 M after 48 hrs by SRB assay; conditions: RXF 393, 48 h, read-out: Activity
SF-539 = test: Anticancer activity against human SF539 cells assessed as cell growth at 10^-5 M after 48 hrs by SRB assay; conditions: SF-539, 48 h, read-out: Activity
T47D = test: Anticancer activity against human T47D cells assessed as cell growth at 10^-5 M after 48 hrs by SRB assay; conditions: read-out: Activity; how it was run: as §2
DU-145 = test: Anticancer activity against human DU145 cells assessed as cell growth at 10^-5 M after 48 hrs by SRB assay; conditions: DU-145, 48 h, read-out: Activity; how it was run: as §1
SNB-19 = test: Anticancer activity against human SNB19 cells assessed as cell growth at 10^-5 M after 48 hrs by SRB assay; conditions: SNB-19, 48 h, read-out: Activity
SF-268 = test: Anticancer activity against human SF268 cells assessed as cell growth at 10^-5 M after 48 hrs by SRB assay; conditions: SF-268, 48 h, read-out: Activity
COLO 205 = test: Anticancer activity against human COLO205 cells assessed as cell growth at 10^-5 M after 48 hrs by SRB assay; conditions: COLO 205, 48 h, read-out: Activity; how it was run: as §1
MOLT-4 = test: Anticancer activity against human MOLT4 cells assessed as cell growth at 10^-5 M after 48 hrs by SRB assay; conditions: MOLT-4, 48 h, read-out: Activity
SK-MEL-28 = test: Anticancer activity against human SK-MEL-28 cells assessed as cell growth at 10^-5 M after 48 hrs by SRB assay; conditions: SK-MEL-28, 48 h, read-out: Activity
NCI/ADR-RES = test: Anticancer activity against human NCI/ADR-RES cells assessed as cell growth at 10^-5 M after 48 hrs by SRB assay; conditions: read-out: Activity
ACHN = test: Anticancer activity against human ACHN cells assessed as cell growth at 10^-5 M after 48 hrs by SRB assay; conditions: read-out: Activity; how it was run: as §1
A498 = test: Anticancer activity against human A498 cells assessed as cell growth at 10^-5 M after 48 hrs by SRB assay; conditions: A498, 48 h, read-out: Activity; how it was run: as §1
MDA-MB-468 = test: Anticancer activity against human MDA-MB-468 cells assessed as cell growth at 10^-5 M after 48 hrs by SRB assay; conditions: MDA-MB-468, 48 h, read-out: Activity
OVCAR-3 = test: Anticancer activity against human OVCAR3 cells assessed as cell growth at 10^-5 M after 48 hrs by SRB assay; conditions: OVCAR-3, 48 h, read-out: Activity
MDA-MB-231 = test: Anticancer activity against human MDA-MB-231 cells assessed as cell growth at 10^-5 M after 48 hrs by SRB assay; conditions: MDA-MB-231, 48 h, read-out: Activity; how it was run: as §1
OVCAR-5 = test: Anticancer activity against human OVCAR5 cells assessed as cell growth at 10^-5 M after 48 hrs by SRB assay; conditions: OVCAR-5, 48 h, read-out: Activity
NCI-H460 = test: Anticancer activity against human NCI-H460 cells assessed as cell growth at 10^-5 M after 48 hrs by SRB assay; conditions: NCI-H460, 48 h, read-out: Activity
NCI-H23 = test: Anticancer activity against human NCI-H23 cells assessed as cell growth at 10^-5 M after 48 hrs by SRB assay; conditions: NCI-H23, 48 h, read-out: Activity
U-251 = test: Anticancer activity against human U251 cells assessed as cell growth at 10^-5 M after 48 hrs by SRB assay; conditions: U-251, 48 h, read-out: Activity; how it was run: as §2
RPMI-8226 = test: Anticancer activity against human RPMI8226 cells assessed as cell growth at 10^-5 M after 48 hrs by SRB assay; conditions: RPMI-8226, 48 h, read-out: Activity
OVCAR-8 = test: Anticancer activity against human OVCAR8 cells assessed as cell growth at 10^-5 M after 48 hrs by SRB assay; conditions: OVCAR-8, 48 h, read-out: Activity

SMILES | growth at 10 µM (HT-29) | growth at 10 µM (Malme-3M) | growth at 10 µM (KM12) | growth at 10 µM (BT-549) | growth at 10 µM (SN12C) | growth at 10 µM (SNB-75) | growth at 10 µM (M14) | growth at 10 µM (SK-OV-3) | growth at 10 µM (NCI-H322M) | growth at 10 µM (MCF7) | growth at 10 µM (UACC-62) | growth at 10 µM (RXF 393) | growth at 10 µM (SF-539) | growth at 10 µM (T47D) | growth at 10 µM (DU-145) | growth at 10 µM (SNB-19) | growth at 10 µM (SF-268) | growth at 10 µM (COLO 205) | growth at 10 µM (MOLT-4) | growth at 10 µM (SK-MEL-28) | other results
O=C(NCCNc1nccc(-c2c(-c3cccc(O)c3)nc3sccn23)n1)Nc1ccccc1 | 61.9% | 36.1% | 68.8% | 96.2% | 64.3% | 71.6% | 24% | 92.3% | 113% | 93.8% | 24.6% | 86.3% | 62.4% | 74.1% | 110% | 108% | 79.8% | 69.3% | 65.5% | 57.4% | growth at 10 µM (NCI/ADR-RES): 101%; growth at 10 µM (ACHN): 85.3%; growth at 10 µM (A498): 99.7%; growth at 10 µM (MDA-MB-468): 51.1%; growth at 10 µM (OVCAR-3): 112%; growth at 10 µM (MDA-MB-231): 85.9%; growth at 10 µM (OVCAR-5): 114%; growth at 10 µM (NCI-H460): 102%; growth at 10 µM (NCI-H23): 114%; growth at 10 µM (U-251): 108%; growth at 10 µM (RPMI-8226): 58.3%; growth at 10 µM (OVCAR-8): 68.1%
O=C(NCCNc1nccc(-c2c(-c3cccc(O)c3)nc3sccn23)n1)c1cc(N2CCOCC2)cc(C(F)(F)F)c1 | 49.2% | 3.04% | 97.3% | 84.8% | 89.8% | 83.2% | 22.4% | 94% | 107% | 85.4% | 8.5% | 77.8% | 101% | 77.7% | 110% | 125% | 102% | 32.7% | 68.5% | 44.5% | growth at 10 µM (NCI/ADR-RES): 103%; growth at 10 µM (ACHN): 79.4%; growth at 10 µM (A498): 92.8%; growth at 10 µM (MDA-MB-468): 94.8%; growth at 10 µM (OVCAR-3): 107%; growth at 10 µM (MDA-MB-231): 74.2%; growth at 10 µM (OVCAR-5): 101%; growth at 10 µM (NCI-H460): 96.2%; growth at 10 µM (NCI-H23): 106%; growth at 10 µM (U-251): 105%; growth at 10 µM (RPMI-8226): 67%; growth at 10 µM (OVCAR-8): 78.1%
COc1cccc(-c2nc3sccn3c2-c2ccnc(NCCNC(=O)c3cc(C(F)(F)F)cc(C(F)(F)F)c3)n2)c1 | 69.8% | 94.1% | 79.4% | 86.2% | 90.8% | 75.8% | 79.3% | 97% | 95.5% | 72.5% | 70.3% | 51.2% | 88.3% | 77% | 94.4% | 99.2% | 82.5% | 93.4% | 67.6% | 97.6% | growth at 10 µM (NCI/ADR-RES): 72.7%; growth at 10 µM (ACHN): 88.2%; growth at 10 µM (A498): 95.6%; growth at 10 µM (MDA-MB-468): 95.6%; growth at 10 µM (OVCAR-3): 90.9%; growth at 10 µM (MDA-MB-231): 82.9%; growth at 10 µM (OVCAR-5): 101%; growth at 10 µM (NCI-H460): 92.2%; growth at 10 µM (NCI-H23): 102%; growth at 10 µM (U-251): 92%; growth at 10 µM (RPMI-8226): 50%; growth at 10 µM (OVCAR-8): 82.4%
